How the values were obtained:
L1210 [1] = assay: In vitro antitumor activity against wild-type L1210/0 cells; assay type: functional, Mus musculus
Summary of the method: (§1)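 Clonogenic survival assay in wild-type or cyclophosphamide-resistant L1210 and P388 cells with 1-h drug exposure. LC99 is the concentration that lowers colony formation to 1% of control. It comes from linear regression of log surviving fraction vs concentration over the linear portion, using at least three determinations. Standard errors are within ±10%.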

P388 [2] = assay: In vitro antitumor activity against cyclophosphamide-resistant P388/CP cells; assay type: functional, Mus musculus; summary of the method: as §1
P388 [3] = assay: In vitro antitumor activity against wild-type P388/0 cells; assay type: functional, Mus musculus; summary of the method: as §1
P388 [4] = assay: Ratio of resistance factor LC99 […] to that of LC99 […]; assay type: functional, Mus musculus
Summary of the method: (§2)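 Resistance factor is LC99 in the cyclophosphamide-resistant line divided by LC99 in the wild-type line. Each LC99 is from a clonogenic assay with 1-h drug exposure: the concentration that reduces colonies to 1% of control, by linear regression of log survival vs concentration from at least three determinations.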

L1210 [5] = assay: In vitro antitumor activity against cyclophosphamide-resistant L1210/CP cells; assay type: functional, Mus musculus; summary of the method: as §1
L1210 [6] = assay: In vivo antitumor activity against intraperitoneal murine wild type L1210 Leukemia cells at 170 umol/kg; assay type: functional, Mus musculus
L1210 [7] = assay: In vivo antitumor activity against intraperitoneal murine wild type L1210 Leukemia cells at 340 umol/kg; assay type: functional, Mus musculus
L1210 [8] = assay: Ratio of resistance factor LC99 […] to that of LC99 […]; assay type: functional, Mus musculus; summary of the method: as §2
L1210 [9] = assay: In vivo antitumor activity against intraperitoneal murine wild type L1210 Leukemia cells at 510 umol/kg; assay type: functional, Mus musculus
[10] = Hydrolysis rate constant at pH 7.4 and 25 mM HEPES buffer; assay type: ADME
Summary of the method: (§3)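 Spectrophotometric hydrolysis assay of model perhydrooxazines at 37 °C. Buffer strength was varied by mixing a stock of 0.25 M HEPES, phenol red (10 mg/100 mL) and KCl (μ = 0.20) with a matching stock that lacked HEPES. Substrate was added in DMSO (1:4 v/v) at a perhydrooxazine:buffer molar ratio of 0.1, with DMSO in the reference cell. The phenol red absorbance rise at 560 nm was read over 1 h. k came from the slope of ln(A∞ − At) vs time.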

[11] = Hydrolysis rate constant at pH 6.8 and 25 mM HEPES buffer; assay type: ADME; summary of the method: as §3
[12] = Hydrolysis rate constant at pH 7.8 and 25 mM HEPES buffer; assay type: ADME; summary of the method: as §3
[13] = Hydrolysis rate constant at pH 7.4 and 50 mM HEPES buffer; assay type: ADME; summary of the method: as §3
[14] = Hydrolysis rate constant at pH 7.4 and 12.5 mM HEPES buffer; assay type: ADME; summary of the method: as §3
[15] = Hydrolysis rate constant at pH 7 and 25 mM HEPES buffer; assay type: ADME; summary of the method: as §3

Row | khydr [10] | khydr [11] | khydr [12] | khydr [13] | khydr [14] | khydr [15] | Compound | LC99 (L1210 [1]) | LC99 (P388 [2]) | LC99 (P388 [3]) | RF (P388 [4]) | LC99 (L1210 [5]) | T/C (L1210 [6]) | T/C (L1210 [7]) | RF (L1210 [8]) | T/C (L1210 [9])
1 |  |  |  |  |  |  | CC1CC(C)(C)NC(CC(OP(=O)(N(CCCl)CCCl)N(CCCl)CCCl)c2ccccc2)O1 (stereo unspecified) | 2 µM | 2 µM | 2 µM | 1 | 3 µM | 125% | 150% | 1.5 | 170%
2 |  |  |  |  |  |  | CC1CC(C)(C)NC(CCOP(=O)(N(CCCl)CCCl)N(CCCl)CCCl)O1 (stereo unspecified) | 7 µM | 10 µM | 5 µM | 2 | 19 µM |  |  | 2.7 | 
3 |  |  |  |  |  |  | CC1CC(C)(C)NC(CCOP(N)(=O)N(CCCl)CCCl)O1 (stereo unspecified) | 21 µM | 92 µM | 19 µM | 4.8 | 145 µM | 144% | 144% | 6.9 | 167%
4 |  |  |  |  |  |  | CCN(CC)P(=O)(OCCC1NC(C)(C)CC(C)O1)N(CC)CC (stereo unspecified) | >200 µM | >200 µM | >200 µM |  | >200 µM |  |  |  | 
5 | 0.0094 min⁻¹ | 0.0042 min⁻¹ | 0.0082 min⁻¹ | 0.0095 min⁻¹ | 0.0086 min⁻¹ | 0.0065 min⁻¹ | C[C@@H]1CC(C)(C)N[C@H](CCc2ccccc2)O1 |  |  |  |  |  |  |  |  | 
6 |  |  |  |  |  |  | CC1CC(C)(C)NC(CC(OP(=O)(N(CCCl)CCCl)N2CCOCC2)c2ccccc2)O1 (stereo unspecified) | 28 µM | 22 µM | 16 µM | 1.4 | 38 µM | 100% | 100% | 1.4 | 111%
7 |  |  |  |  |  |  | CC1CC(C)(C)NC(CCOP(=O)(N(CCCl)CCCl)N2CCOCC2)O1 (stereo unspecified) | 84 µM | 117 µM | 56 µM | 2.1 | 150 µM |  | 113% | 1.8 | 113%
8 |  |  |  |  |  |  | CC1CC(C)(C)NC(CC(OP(N)(=O)N(CCCl)CCCl)c2ccccc2)O1 (stereo unspecified) | 13 µM | 10 µM | 7 µM | 1.4 | 14 µM | 125% | 125% | 1.1 | 
9 |  |  |  |  |  |  | CCN(CC)P(N)(=O)OC(CC1NC(C)(C)CC(C)O1)c1ccccc1 (stereo unspecified) | >200 µM | >200 µM | >200 µM |  | >200 µM |  |  |  | 
10 | 0.0085 min⁻¹ |  |  | 0.0086 min⁻¹ | 0.0088 min⁻¹ |  | CC[C@H]1NC(C)(C)C[C@@H](C)O1 |  |  |  |  |  |  |  |  | 

From ChEMBL document CHEMBL1125771, “Synthesis, activation, and cytotoxicity of aldophosphamide analogues” (J Med Chem, 1991)
